Data from ChEMBL document CHEMBL5696444 (Nat Commun, 2017).

What was measured:
HCT-116 [1] = experiment: Induction of cell cycle arrest in human HCT-116 cells assessed as sub G0/G1 phase at 0.1 uM incubated for 24 hrs by flow cytometry analysis (Rvb=2.5%); type: functional
[2] = target: Homeodomain-interacting protein kinase 1 (Homo sapiens) (UniProt Q86Z02); experiment: Inhibition of HIPK1 (unknown origin) at 100 nM in the presence of ATP by Kinome scan method relative to control
[3] = target: Dual specificity protein kinase CLK1 (Homo sapiens) (UniProt P49759); experiment: Inhibition of CLK (unknown origin) in human 184-hTERT cells assessed as induction in alternative splicing effect in CDC6-RARA level incubated for 6 hrs by RT-PCR analysis; type: cell-based; settings: dose 0.2-5 µM
Dual specificity protein kinase CLK1 (Homo sapiens), sequence (P49759 whole entry, looked up, canonical isoform): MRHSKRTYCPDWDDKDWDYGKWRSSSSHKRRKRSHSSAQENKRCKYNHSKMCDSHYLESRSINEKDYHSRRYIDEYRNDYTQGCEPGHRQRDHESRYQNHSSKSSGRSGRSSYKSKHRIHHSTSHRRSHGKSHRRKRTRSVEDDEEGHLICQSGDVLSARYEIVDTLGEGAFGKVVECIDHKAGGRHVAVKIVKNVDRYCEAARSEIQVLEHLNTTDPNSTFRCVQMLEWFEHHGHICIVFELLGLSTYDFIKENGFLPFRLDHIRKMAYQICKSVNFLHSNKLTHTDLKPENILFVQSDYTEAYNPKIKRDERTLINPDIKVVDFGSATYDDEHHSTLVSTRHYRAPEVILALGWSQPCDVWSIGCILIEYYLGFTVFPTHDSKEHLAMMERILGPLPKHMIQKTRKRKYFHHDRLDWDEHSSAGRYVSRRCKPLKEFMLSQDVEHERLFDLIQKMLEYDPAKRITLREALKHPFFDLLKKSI
Method in brief: (§1)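 Cells exposed to graded T3 concentrations for 6 h (chosen to avoid cytotoxicity), with a DMSO vehicle control. Total RNA was reverse-transcribed with oligo-dT primers. Targeted splice or conjoined-gene products were quantified by real-time qPCR or by targeted next-generation sequencing. Conjoined-gene isoform expression was normalized to a sequenced housekeeping gene.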

[4] = target: Mitogen-activated protein kinase 9 (Homo sapiens) (UniProt P45984); experiment: Inhibition of MAPK9 (unknown origin) at 1000 nM in the presence of ATP by Kinome scan method relative to control
Mitogen-activated protein kinase 9 (Homo sapiens), sequence (P45984 whole entry, looked up): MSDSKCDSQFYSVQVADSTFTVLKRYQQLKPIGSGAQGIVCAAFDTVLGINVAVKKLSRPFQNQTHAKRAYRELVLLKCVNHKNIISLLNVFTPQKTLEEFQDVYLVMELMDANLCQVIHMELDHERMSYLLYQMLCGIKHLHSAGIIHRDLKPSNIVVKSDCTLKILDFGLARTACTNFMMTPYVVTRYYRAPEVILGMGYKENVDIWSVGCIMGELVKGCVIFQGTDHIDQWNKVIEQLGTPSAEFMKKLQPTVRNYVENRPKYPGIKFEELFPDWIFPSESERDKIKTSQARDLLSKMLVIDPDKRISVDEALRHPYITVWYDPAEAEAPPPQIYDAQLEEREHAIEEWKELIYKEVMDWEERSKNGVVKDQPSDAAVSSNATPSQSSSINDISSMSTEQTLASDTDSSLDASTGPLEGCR

[5] = target: Mitogen-activated protein kinase 14 (Homo sapiens) (UniProt Q16539); experiment: Inhibition of MAPK14 (unknown origin) at 100 nM in the presence of ATP by Kinome scan method relative to control
Mitogen-activated protein kinase 14 (Homo sapiens), sequence (Q16539 whole entry): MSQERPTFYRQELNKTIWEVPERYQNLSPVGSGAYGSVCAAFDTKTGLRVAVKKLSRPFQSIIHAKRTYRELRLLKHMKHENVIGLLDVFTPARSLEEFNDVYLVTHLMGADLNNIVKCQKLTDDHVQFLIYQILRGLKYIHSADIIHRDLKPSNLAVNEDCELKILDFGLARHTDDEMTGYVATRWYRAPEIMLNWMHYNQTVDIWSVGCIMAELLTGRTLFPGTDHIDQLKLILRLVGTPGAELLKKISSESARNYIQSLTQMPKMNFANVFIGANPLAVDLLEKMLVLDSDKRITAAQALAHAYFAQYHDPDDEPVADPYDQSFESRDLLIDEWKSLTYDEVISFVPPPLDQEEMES

[6] = target: Inhibitor of nuclear factor kappa-B kinase subunit beta (Homo sapiens) (UniProt O14920); experiment: Inhibition of IKBKB (unknown origin) at 100 nM in the presence of ATP by Kinome scan method relative to control
Inhibitor of nuclear factor kappa-B kinase subunit beta (Homo sapiens), sequence (O14920 whole entry): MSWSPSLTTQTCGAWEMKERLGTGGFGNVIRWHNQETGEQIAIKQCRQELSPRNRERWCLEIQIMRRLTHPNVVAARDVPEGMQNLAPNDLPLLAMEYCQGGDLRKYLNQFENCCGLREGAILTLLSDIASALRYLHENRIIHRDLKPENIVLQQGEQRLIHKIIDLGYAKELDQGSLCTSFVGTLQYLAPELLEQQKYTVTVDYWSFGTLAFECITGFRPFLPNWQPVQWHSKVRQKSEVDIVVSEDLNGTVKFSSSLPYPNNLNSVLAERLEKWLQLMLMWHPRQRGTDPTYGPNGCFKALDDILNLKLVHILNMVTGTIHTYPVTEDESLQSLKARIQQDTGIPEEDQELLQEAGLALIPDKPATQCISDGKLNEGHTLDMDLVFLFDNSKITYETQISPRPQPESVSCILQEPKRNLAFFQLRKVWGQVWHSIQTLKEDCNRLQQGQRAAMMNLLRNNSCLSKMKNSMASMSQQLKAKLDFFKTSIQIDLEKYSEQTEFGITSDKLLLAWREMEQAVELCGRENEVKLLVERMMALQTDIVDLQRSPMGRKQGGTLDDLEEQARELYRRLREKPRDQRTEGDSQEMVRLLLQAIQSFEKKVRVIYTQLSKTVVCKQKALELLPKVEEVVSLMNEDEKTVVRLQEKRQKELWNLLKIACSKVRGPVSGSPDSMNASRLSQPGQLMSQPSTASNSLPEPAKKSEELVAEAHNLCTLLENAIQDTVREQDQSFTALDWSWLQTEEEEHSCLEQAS

HCT-116 [7] = experiment: Induction of apoptosis in human HCT-116 cells assessed as late apoptosis at 1 uM incubated for > 6 hrs by annexin V/PI staining based analysis (Rvb=6.12%); type: functional
HCT-116 [8] = experiment: Induction of cell cycle arrest in human HCT-116 cells assessed as G2/M phase at 10 uM incubated for 6 hrs by flow cytometry analysis (Rvb=25.8%); type: functional
[9] = target: Dual specificity tyrosine-phosphorylation-regulated kinase 1B (Homo sapiens, UniProt Q9Y463); experiment: Inhibition of DYRK1B (unknown origin) using ULight-MBP peptide as substrate incubated for 10 mins in presence of ATP incubated for 45 mins by LANCE Ultra kinase assay
HCT-116 [10] = experiment: Induction of cell cycle arrest in human HCT-116 cells assessed as sub G0/G1 phase at 0.5 uM incubated for 6 hrs by flow cytometry analysis (Rvb=1.6%); type: functional
[11] = target: Mitogen-activated protein kinase 8 (Homo sapiens) (UniProt P45983); experiment: Inhibition of MAPK8 (unknown origin) at 1000 nM in the presence of ATP by Kinome scan method relative to control
HCT-116 [12] = experiment: Induction of apoptosis in human HCT-116 cells assessed as late apoptosis at 0.5 uM incubated for > 6 hrs by annexin V/PI staining based analysis (Rvb=6.12%); type: functional
[13] = target: Dual specificity protein kinase CLK1 (Homo sapiens) (UniProt P49759); experiment: Inhibition of CLK1 (unknown origin) at 1110 nM in the presence of ATP by Kinome scan method relative to control; settings: time > 6.0 hrs
[14] = target: Dual specificity protein kinase CLK1 (Homo sapiens) (UniProt P49759); experiment: Inhibition of CLK (unknown origin) in human HCT-116 cells assessed as induction in alternative splicing effect in S6K canonical isoform incubated for 6 hrs by RT-PCR analysis; type: cell-based; settings: dose 0.2-5 µM; method in brief: as §1
HCT-116 [15] = experiment: Induction of cell cycle arrest in human HCT-116 cells assessed as S phase at 10 uM incubated for 6 hrs by flow cytometry analysis (Rvb=39.3%); type: functional
HCT-116 [16] = experiment: Induction of cell cycle arrest in human HCT-116 cells assessed as S phase at 0.5 uM incubated for 6 hrs by flow cytometry analysis (Rvb=39.3%); type: functional
HCT-116 [17] = experiment: Induction of apoptosis in human HCT-116 cells assessed as viable cells at 10 uM incubated for > 6 hrs by annexin V/PI staining based analysis (Rvb=90.04%); type: functional; settings: read-out: Activity
[18] = target: Mitogen-activated protein kinase 3 (Homo sapiens) (UniProt P27361); experiment: Inhibition of MAPK3 (unknown origin) at 1000 nM in the presence of ATP by Kinome scan method relative to control
Mitogen-activated protein kinase 3 (Homo sapiens), sequence (P27361 whole entry): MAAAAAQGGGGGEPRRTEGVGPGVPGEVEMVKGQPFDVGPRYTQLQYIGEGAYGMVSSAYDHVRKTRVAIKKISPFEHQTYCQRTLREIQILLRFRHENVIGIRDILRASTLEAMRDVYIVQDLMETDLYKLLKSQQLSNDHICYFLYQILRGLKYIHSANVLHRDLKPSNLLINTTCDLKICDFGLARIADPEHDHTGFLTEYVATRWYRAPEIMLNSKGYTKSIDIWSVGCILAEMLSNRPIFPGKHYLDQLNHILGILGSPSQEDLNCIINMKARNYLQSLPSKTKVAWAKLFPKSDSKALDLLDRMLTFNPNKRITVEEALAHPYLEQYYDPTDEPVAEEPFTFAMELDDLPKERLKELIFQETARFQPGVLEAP

HCT-116 [19] = experiment: Induction of apoptosis in human HCT-116 cells assessed as late apoptosis at 5 uM incubated for > 6 hrs by annexin V/PI staining based analysis (Rvb=6.12%); type: functional
HCT-116 [20] = experiment: Induction of cell cycle arrest in human HCT-116 cells assessed as G2/M phase at 0.1 uM incubated for 24 hrs by flow cytometry analysis (Rvb=17.9%); type: functional
HCT-116 [21] = experiment: Induction of cell cycle arrest in human HCT-116 cells assessed as sub G0/G1 phase at 0.5 uM incubated for 24 hrs by flow cytometry analysis (Rvb=2.5%); type: functional
HCT-116 [22] = experiment: Induction of apoptosis in human HCT-116 cells assessed as late apoptosis at 10 uM incubated for > 6 hrs by annexin V/PI staining based analysis (Rvb=6.12%); type: functional
[23] = target: 3-phosphoinositide-dependent protein kinase 1 (PDPK1) (Homo sapiens) (UniProt O15530); experiment: Inhibition of PDK1 Direct (unknown origin) at 1000 nM in the presence of ATP by Kinome scan method relative to control
3-phosphoinositide-dependent protein kinase 1 (PDPK1) (Homo sapiens), sequence (O15530 whole entry, looked up): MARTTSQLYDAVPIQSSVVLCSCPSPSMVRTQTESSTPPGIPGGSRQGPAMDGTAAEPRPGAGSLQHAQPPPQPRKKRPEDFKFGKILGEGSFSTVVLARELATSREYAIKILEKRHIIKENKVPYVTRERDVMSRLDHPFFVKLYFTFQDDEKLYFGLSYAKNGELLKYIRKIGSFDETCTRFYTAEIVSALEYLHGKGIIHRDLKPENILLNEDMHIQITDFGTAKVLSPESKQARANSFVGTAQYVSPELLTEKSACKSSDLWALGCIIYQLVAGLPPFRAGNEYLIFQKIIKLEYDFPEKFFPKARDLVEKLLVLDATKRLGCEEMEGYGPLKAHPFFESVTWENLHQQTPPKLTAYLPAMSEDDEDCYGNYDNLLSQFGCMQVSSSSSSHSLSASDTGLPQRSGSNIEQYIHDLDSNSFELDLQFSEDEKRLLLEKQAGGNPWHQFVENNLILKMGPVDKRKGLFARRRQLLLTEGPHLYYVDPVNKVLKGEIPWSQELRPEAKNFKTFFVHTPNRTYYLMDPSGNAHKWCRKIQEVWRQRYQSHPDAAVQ

[24] = target: Tyrosine-protein kinase ABL1 (Homo sapiens) (UniProt P00519); experiment: Inhibition of ABL1 (unknown origin) at 1000 nM in the presence of ATP by Kinome scan method relative to control; settings: time > 6.0 hrs
Tyrosine-protein kinase ABL1 (Homo sapiens), sequence (P00519 whole entry): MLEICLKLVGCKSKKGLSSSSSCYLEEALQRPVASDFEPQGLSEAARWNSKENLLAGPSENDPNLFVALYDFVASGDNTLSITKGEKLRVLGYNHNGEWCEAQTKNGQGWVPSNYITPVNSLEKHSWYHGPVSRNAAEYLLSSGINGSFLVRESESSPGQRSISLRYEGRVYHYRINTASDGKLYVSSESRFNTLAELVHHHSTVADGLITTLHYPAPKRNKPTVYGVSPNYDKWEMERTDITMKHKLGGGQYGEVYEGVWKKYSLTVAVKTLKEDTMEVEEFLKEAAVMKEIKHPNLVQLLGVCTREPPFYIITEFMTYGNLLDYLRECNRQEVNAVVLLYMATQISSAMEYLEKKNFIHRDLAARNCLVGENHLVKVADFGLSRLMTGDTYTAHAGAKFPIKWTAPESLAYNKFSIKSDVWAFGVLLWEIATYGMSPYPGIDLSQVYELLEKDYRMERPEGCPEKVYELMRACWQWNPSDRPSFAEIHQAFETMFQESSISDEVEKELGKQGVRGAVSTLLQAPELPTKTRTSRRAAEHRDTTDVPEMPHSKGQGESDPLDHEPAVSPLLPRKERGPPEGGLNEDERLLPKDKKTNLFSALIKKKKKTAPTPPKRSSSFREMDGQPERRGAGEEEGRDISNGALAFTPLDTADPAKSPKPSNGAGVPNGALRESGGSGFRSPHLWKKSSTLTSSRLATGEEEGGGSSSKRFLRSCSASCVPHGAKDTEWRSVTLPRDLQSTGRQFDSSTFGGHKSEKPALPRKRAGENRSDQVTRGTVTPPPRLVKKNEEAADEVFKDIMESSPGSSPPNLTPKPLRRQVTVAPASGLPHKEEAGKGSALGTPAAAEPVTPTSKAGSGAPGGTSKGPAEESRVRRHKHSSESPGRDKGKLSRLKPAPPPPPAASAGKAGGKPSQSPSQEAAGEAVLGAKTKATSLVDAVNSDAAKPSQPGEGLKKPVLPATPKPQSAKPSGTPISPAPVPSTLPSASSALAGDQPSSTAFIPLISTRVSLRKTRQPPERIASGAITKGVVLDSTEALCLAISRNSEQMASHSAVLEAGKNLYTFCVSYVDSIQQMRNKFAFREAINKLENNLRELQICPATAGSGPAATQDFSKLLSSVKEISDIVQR

[25] = target: Serine/threonine-protein kinase pim-1 (Homo sapiens) (UniProt P11309); experiment: Inhibition of PIM1 (unknown origin) at 1000 nM in the presence of ATP by Kinome scan method relative to control
[26] = target: Casein kinase I isoform delta (Homo sapiens) (UniProt P48730); experiment: Inhibition of CSNK1D (unknown origin) at 1000 nM in the presence of ATP by Kinome scan method relative to control
Casein kinase I isoform delta (Homo sapiens), sequence (P48730 whole entry, looked up, canonical isoform): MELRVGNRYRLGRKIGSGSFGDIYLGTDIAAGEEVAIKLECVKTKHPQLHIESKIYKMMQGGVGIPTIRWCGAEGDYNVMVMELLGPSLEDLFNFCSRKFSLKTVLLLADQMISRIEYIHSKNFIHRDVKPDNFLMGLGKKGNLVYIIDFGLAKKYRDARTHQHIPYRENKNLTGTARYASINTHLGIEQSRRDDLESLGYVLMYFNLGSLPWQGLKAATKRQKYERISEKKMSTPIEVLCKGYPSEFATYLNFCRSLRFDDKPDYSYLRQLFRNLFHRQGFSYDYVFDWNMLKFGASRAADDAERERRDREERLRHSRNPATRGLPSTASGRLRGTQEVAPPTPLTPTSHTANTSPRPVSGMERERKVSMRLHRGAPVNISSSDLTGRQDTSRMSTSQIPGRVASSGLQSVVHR

[27] = target: Serine/threonine-protein kinase Nek1 (Homo sapiens) (UniProt Q96PY6); experiment: Inhibition of NEK1 (unknown origin) at 1000 nM in the presence of ATP by Kinome scan method relative to control
[28] = target: Mitogen-activated protein kinase 14 (Homo sapiens) (UniProt Q16539); experiment: Inhibition of MAPK14 (unknown origin) at 1000 nM in the presence of ATP by Kinome scan method relative to control
[29] = target: Ribosomal protein S6 kinase beta-1 (Homo sapiens) (UniProt P23443); experiment: Inhibition of RPS6KB1 (unknown origin) at 1000 nM in the presence of ATP by Kinome scan method relative to control
[30] = target: Dual specificity protein kinase CLK1 (Homo sapiens) (UniProt P49759); experiment: Inhibition of CLK (unknown origin) in human HCT-116 cells assessed as induction in alternative splicing effect in S6K skipped exon incubated for 6 hrs by RT-PCR analysis; type: cell-based; settings: dose 0.2-5 µM; method in brief: as §1
[31] = target: Casein kinase I isoform alpha (Homo sapiens) (UniProt P48729); experiment: Inhibition of CSNK1A1 (unknown origin) at 100 nM in the presence of ATP by Kinome scan method relative to control
Casein kinase I isoform alpha (Homo sapiens), sequence (P48729 2-337 limits assumed): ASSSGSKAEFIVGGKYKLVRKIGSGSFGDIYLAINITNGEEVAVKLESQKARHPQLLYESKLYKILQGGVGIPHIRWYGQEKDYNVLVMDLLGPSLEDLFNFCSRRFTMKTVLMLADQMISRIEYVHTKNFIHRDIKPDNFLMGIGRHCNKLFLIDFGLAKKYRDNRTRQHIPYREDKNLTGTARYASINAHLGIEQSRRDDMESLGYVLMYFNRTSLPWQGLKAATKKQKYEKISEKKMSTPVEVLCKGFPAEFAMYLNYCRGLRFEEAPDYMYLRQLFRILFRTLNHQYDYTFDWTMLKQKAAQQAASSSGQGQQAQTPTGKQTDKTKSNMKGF

inhibition [2]: -1% | inhibition [3]: Dose-Dependent Effect | inhibition [4]: -1% | inhibition [5]: 5% | inhibition [6]: -6% | IC50 [9]: 230 nM | inhibition [11]: 3% | inhibition [13]: 99% | inhibition [14]: Dose-Dependent Effect | inhibition [18]: 6% | inhibition [23]: 2% | inhibition [24]: 56% | inhibition [25]: 11% | inhibition [26]: 4% | inhibition [27]: 25% | inhibition [28]: 6% | inhibition [29]: 1% | inhibition [30]: Dose-Dependent Effect | inhibition [31]: -4%
SMILES: CN1CCN(C(=O)C(C)(C)c2ccc(C(=O)Nc3cn4cc(-c5ccncc5)ccc4n3)cc2)CC1 [T3-CLK]
Activity (HCT-116 [1]): 2.8% | Activity (HCT-116 [7]): 7.46% | Activity (HCT-116 [8]): 26.3% | Activity (HCT-116 [10]): 1.6% | Activity (HCT-116 [12]): 6.85% | Activity (HCT-116 [15]): 45.3% | Activity (HCT-116 [16]): 46.9% | viability at 10 µM (HCT-116 [17]): 87.3% | Activity (HCT-116 [19]): 8.23% | Activity (HCT-116 [20]): 20.7% | Activity (HCT-116 [21]): 13.1% | Activity (HCT-116 [22]): 8.13%
